Experimental data taken from ChEMBL document CHEMBL1153955, “Indolylarylsulfones bearing natural and unnatural amino acids. Discovery of potent inhibitors of HIV-1 non-nucleoside wild type and resistant mutant strains reverse transcriptase and coxsackie B4 virus” (J Med Chem, 2009).
pEC50, pIC50: −log10 of the molar value.

How the values were obtained:
[1] = test system: Respiratory syncytial virus; experiment: Antiviral activity against RSV Long in human HeLa cells assessed as protection against virus-induced cytopathicity; format: functional, organism-based
Summary of the method: (§1)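 Confluent cell monolayers inoculated with 100 CCID₅₀ virus. After 1-2 h adsorption, residual virus removed and cultures incubated with varying compound concentrations. Cytopathicity scored once it reached completion in untreated infected controls. EC₅₀ = dose reducing virus-induced cytopathogenicity by 50%.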

[2] = test system: Vesicular stomatitis virus; experiment: Antiviral activity against VSV in human HeLa cells assessed as protection against virus-induced cytopathicity; format: functional, organism-based
[3] = test system: Human immunodeficiency virus 1; experiment: Antiviral activity against HIV1 3B in human CEM cells assessed as protection against virus-induced cytopathicity after 4 days; format: functional, organism-based; conditions: Human immunodeficiency virus 1, 3B, CCRF-CEM, 96 h
Summary of the method: (§2)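 CEM cells (~3 × 10⁵ cells/mL) infected with ~100 CCID₅₀ per mL of HIV-1 (IIIB) or HIV-2 (ROD), then seeded into wells containing compound dilutions. After 4 days at 37 °C, syncytium (giant cell) formation was examined microscopically. EC₅₀ = concentration protecting CEM cells from HIV cytopathicity by 50%.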

[4] = test system: Human immunodeficiency virus 2; experiment: Antiviral activity against HIV2 ROD in human CEM cells assessed as protection against virus-induced cytopathicity after 4 days; format: functional, organism-based; conditions: Human immunodeficiency virus 2, ROD, CCRF-CEM, 96 h; summary of the method: as §2
L1210 = experiment: Antiproliferative activity against mouse L1210 cells after 2 days; format: cell-based; conditions: L1210, 48 h
Summary of the method: (§3)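 Cells seeded at 5 × 10⁴ to 7.5 × 10⁴ cells/200 µL with or without serial compound dilutions; incubated at 37 °C for 2 days (L1210) or 3 days (Molt4/C8, CEM). Cell numbers counted with a Coulter counter. CC₅₀ = concentration reducing proliferation by 50% versus untreated controls, read from plots of cell number (% of control) against concentration. Means of at least two independent experiments.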

[5] = Antiproliferative activity against human Molt4/C8 cells after 3 days; format: cell-based; conditions: MOLT-4, 72 h; summary of the method: as §3
CCRF-CEM = experiment: Antiproliferative activity against human CEM cells after 3 days; format: cell-based; conditions: 72 h; summary of the method: as §3
[6] = biological target: Human immunodeficiency virus type 1 reverse transcriptase (Human immunodeficiency virus 1, UniProt Q72547); experiment: Inhibition of HIV1 reverse transcriptase p66/p51; conditions: read-out: IC50
[7] = biological target: Human immunodeficiency virus type 1 reverse transcriptase (Human immunodeficiency virus 1, UniProt Q72547, L100I); experiment: Inhibition of HIV1 reverse transcriptase p66/p51 L100I mutant; conditions: read-out: IC50
Summary of the method: (§4)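 Substrate was 0.5 µg poly(rA)/oligo(dT) 10:1 (0.3 µM 3′-OH ends) with 10 µM [³H]dTTP, at 37 °C. Acid-precipitable radioactivity was counted on GF/C filters after TCA washes.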

[8] = biological target: Human immunodeficiency virus type 1 reverse transcriptase (Human immunodeficiency virus 1, UniProt Q72547, K103N); experiment: Inhibition of HIV1 reverse transcriptase p66/p51 K103N mutant; conditions: read-out: IC50; summary of the method: as §4
[9] = biological target: Human immunodeficiency virus type 1 reverse transcriptase (Human immunodeficiency virus 1, UniProt Q72547, Y181I); experiment: Inhibition of HIV1 reverse transcriptase p66/p51 Y181I mutant; conditions: read-out: IC50; summary of the method: as §4
[10] = Cytotoxicity against human HeLa cells assessed as drug level causing microscopically detectable alteration of normal cell morphology after 3 days; format: cell-based
Summary of the method: (§5)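 Serial compound dilutions added to confluent HeLa or Vero monolayers. MCC = minimum concentration causing microscopically detectable alteration of cell morphology after 3 days of incubation.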

[11] = Cytotoxicity against african green monkey Vero cells assessed as drug level causing microscopically detectable alteration of normal cell morphology after 3 days; format: cell-based; conditions: chlorocebus sabaeus; summary of the method: as §5
Coxsackievirus B4 [12] = experiment: Antiviral activity against Coxsackievirus B4 in human HeLa cells assessed as protection against virus-induced cytopathicity; format: functional, organism-based; conditions: Enterovirus B; summary of the method: as §1
Coxsackievirus B4 [13] = experiment: Antiviral activity against Coxsackievirus B4 in african green monkey Vero cells assessed as protection against virus-induced cytopathicity; format: functional, organism-based; conditions: Enterovirus B; summary of the method: as §1
Human respirovirus 3 = experiment: Antiviral activity against Parainfluenza virus type 3 in african green monkey Vero cells assessed as protection against virus-induced cytopathicity; format: functional, organism-based; conditions: Human respirovirus 3, Vero; summary of the method: as §1
[14] = test system: Mammalian orthoreovirus 1; experiment: Antiviral activity against Reovirus 1 in african green monkey Vero cells assessed as protection against virus-induced cytopathicity; format: functional, organism-based; conditions: Mammalian orthoreovirus 1, Vero; summary of the method: as §1
Sindbis virus = experiment: Antiviral activity against Sindbis virus in african green monkey Vero cells assessed as protection against virus-induced cytopathicity; format: functional, organism-based; summary of the method: as §1
Punta Toro virus = experiment: Antiviral activity against Punta Toro virus in african green monkey Vero cells assessed as protection against virus-induced cytopathicity; format: functional, organism-based; summary of the method: as §1
[15] = Cytotoxicity against human HEL cells assessed as drug level causing microscopically detectable alteration of normal cell morphology after 3 days; format: cell-based
Human alphaherpesvirus 1 [16] = experiment: Antiviral activity against HSV1 KOS in human HEL cells assessed as protection against virus-induced cytopathicity; format: functional, organism-based; conditions: Human alphaherpesvirus 1, KOS
Human alphaherpesvirus 2 = experiment: Antiviral activity against HSV2 G in human HEL cells assessed as protection against virus-induced cytopathicity; format: functional, organism-based; conditions: Human alphaherpesvirus 2, strain G; summary of the method: as §1
Vaccinia virus = experiment: Antiviral activity against Vaccinia virus Lederle in human HEL cells assessed as protection against virus-induced cytopathicity; format: functional, organism-based; conditions: Orthopoxvirus vaccinia
[17] = test system: Vesicular stomatitis virus; experiment: Antiviral activity against VSV in human HEL cells assessed as protection against virus-induced cytopathicity; format: functional, organism-based
Human alphaherpesvirus 1 [18] = experiment: Antiviral activity against thymidine kinase deficient and acyclovir resistant HSV1 KOS in human HEL cells assessed as protection against virus-induced cytopathicity; format: functional, organism-based; conditions: Human alphaherpesvirus 1, KOS
[19] = Cytotoxicity against MDCK cells assessed as drug level causing microscopically detectable alteration of normal cell morphology; format: cell-based, Canis lupus familiaris; conditions: dog
[20] = Cytotoxicity against MDCK cells by MTS assay; format: cell-based, Canis lupus familiaris; conditions: dog
Influenza A virus [21] = experiment: Antiviral activity against influenza H1N1 virus in MDCK cells assessed as reduction of virus-induced cytopathicity by visual cytopathic effect scoring method; format: functional, organism-based
Influenza A virus [22] = experiment: Antiviral activity against influenza H1N1 virus in MDCK cells assessed as reduction of virus-induced cytopathicity by MTS method; format: functional, organism-based; conditions: Influenza A virus, H1N1, MDCK
Influenza A virus H3N2 [23] = experiment: Antiviral activity against influenza H3N2 virus in MDCK cells assessed as reduction of virus-induced cytopathicity by visual cytopathic effect scoring method; format: functional, organism-based
Influenza A virus H3N2 [24] = experiment: Antiviral activity against influenza H3N2 virus in MDCK cells assessed as reduction of virus-induced cytopathicity by MTS method; format: functional, organism-based
Influenza B virus [25] = experiment: Antiviral activity against influenza B virus in MDCK cells assessed as reduction of virus-induced cytopathicity by visual cytopathic effect scoring method; format: functional, organism-based
Influenza B virus [26] = experiment: Antiviral activity against influenza B virus in MDCK cells assessed as reduction of virus-induced cytopathicity by MTS method; format: functional, organism-based
[27] = Cytotoxicity against feline CRFK cells by MTS assay; format: cell-based, Felis catus; conditions: cat
Feline coronavirus = experiment: Antiviral activity against Feline coronavirus in feline […] cells assessed as inhibition of virus-induced cytopathicity; format: functional, organism-based; conditions: Alphacoronavirus 1
Felid alphaherpesvirus 1 = experiment: Antiviral activity against Feline herpesvirus in feline […] cells assessed as inhibition of virus-induced cytopathicity; format: functional, organism-based

Compound | pEC50 [1] | pEC50 [2] | pEC50 [3] | pEC50 [4] | pIC50 (L1210) | pIC50 [5] | pIC50 (CCRF-CEM) | pIC50 [6] | pIC50 [7] | pIC50 [8] | pIC50 [9] | MCC at 72 h [10] | MCC at 72 h [11] | pEC50 (Coxsackievirus B4 [12]) | pEC50 (Coxsackievirus B4 [13]) | pEC50 (Human respirovirus 3) | pEC50 [14] | pEC50 (Sindbis virus) | pEC50 (Punta Toro virus) | MCC at 72 h [15] | also measured
Cc1cc(C)cc(S(=O)(=O)c2c(C(=O)NCC(N)=O)[nH]c3ccc(Br)cc23)c1 | 4.70 | < 4.70 | 8.59 | 4.37 | 4.40 | 4.77 | 4.51 | 7.59 | 6.70 | 6.11 | 5.66 | 100 µM | 100 µM | 5.40 | < 4.70 | < 4.70 | < 4.70 | < 4.70 | < 4.70 | 100 µM | pEC50 (Human alphaherpesvirus 1 [16]): < 4.70; pEC50 (Human alphaherpesvirus 2): < 4.70; pEC50 (Vaccinia virus): < 4.70; pEC50 [17]: < 4.70; pEC50 (Human alphaherpesvirus 1 [18]): < 4.70; MCC [19]: 20 µM; CC50 [20]: 9.8 µM; pEC50 (Influenza A virus [21]): < 5.40; pEC50 (Influenza A virus [22]): < 5.40; pEC50 (Influenza A virus H3N2 [23]): < 5.40; pEC50 (Influenza A virus H3N2 [24]): < 5.40; pEC50 (Influenza B virus [25]): < 5.40; pEC50 (Influenza B virus [26]): < 5.40; CC50 [27]: 53 µM; pEC50 (Feline coronavirus): < 4.70; pEC50 (Felid alphaherpesvirus 1): < 4.70
Cc1cc(C)cc(S(=O)(=O)c2c(C(=O)NCCC(N)=O)[nH]c3ccc([N+](=O)[O-])cc23)c1 | < 4.00 | < 4.00 | 8.80 | < 5.00 | < 3.30 | < 3.30 | ≤ 3.30 | 7.57 | 6.69 | 6.32 | 5.26 | > 100 µM | > 100 µM | < 4.00 | < 4.00 | < 4.00 | < 4.00 | < 4.00 | < 4.00 | ≥ 20 µM | pEC50 (Human alphaherpesvirus 1 [16]): < 4.70; pEC50 (Human alphaherpesvirus 2): < 4.70; pEC50 (Vaccinia virus): < 4.70; pEC50 [17]: < 4.70; pEC50 (Human alphaherpesvirus 1 [18]): < 4.70; MCC [19]: 100 µM; CC50 [20]: > 100 µM; pEC50 (Influenza A virus [21]): < 4.70; pEC50 (Influenza A virus [22]): < 4.70; pEC50 (Influenza A virus H3N2 [23]): < 4.70; pEC50 (Influenza A virus H3N2 [24]): < 4.70; pEC50 (Influenza B virus [25]): < 4.70; pEC50 (Influenza B virus [26]): < 4.70; CC50 [27]: > 100 µM; pEC50 (Feline coronavirus): < 4.00; pEC50 (Felid alphaherpesvirus 1): < 4.00
Cc1cc(C)cc(S(=O)(=O)c2c(C(=O)NCCC(N)=O)[nH]c3ccc(Br)cc23)c1 | ≤ 4.70 | < 4.70 | 8.96 | 4.64 | 4.34 | 4.60 | 4.44 | 7.07 | 6.77 | 6.38 | 5.07 | ≥ 20 µM | 100 µM | 4.96 | 4.80 | < 4.70 | < 4.70 | < 4.70 | < 4.70 | 20 µM | pEC50 (Human alphaherpesvirus 1 [16]): < 5.40; pEC50 (Human alphaherpesvirus 2): < 5.40; pEC50 (Vaccinia virus): < 5.40; pEC50 [17]: < 5.40; pEC50 (Human alphaherpesvirus 1 [18]): < 5.40; MCC [19]: 20 µM; CC50 [20]: 8.5 µM; pEC50 (Influenza A virus [21]): < 5.40; pEC50 (Influenza A virus [22]): < 5.40; pEC50 (Influenza A virus H3N2 [23]): < 5.40; pEC50 (Influenza A virus H3N2 [24]): < 5.40; pEC50 (Influenza B virus [25]): < 5.40; pEC50 (Influenza B virus [26]): < 5.40; CC50 [27]: 15.6 µM; pEC50 (Feline coronavirus): < 5.40; pEC50 (Felid alphaherpesvirus 1): < 5.40
